UPR XBP1 act – activators of adaptive arm of unfolded protein response (XBP1); CHO-XBP1 luciferase reporter, IRE1-XBP1 UPR activation, luminescence; percent of tunicamycin response, DMSO as zero; activation, % at 20 µM; 330,000 compounds, 0.33% hits;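 active = versus positive control, 20 µM dose yields 30% or more activation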;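 also: 100% = tunicamycin at 10 µg/mL and 0% = DMSO only wells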
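Material: CHO cell line with stable XBP1 luciferase reporter; schedule: 16-18 h cell attachment at 37 °C, then 6 h compound exposure; signal: glow luminescence from Steady-Glo reagent; medium: serum-containing F12 medium, 10% FBS; benchmarks: tunicamycin 10 µg/mL and vehicle-only wells; read-out: percent activation relative to tunicamycin reference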
CHOP UPR activ – apoptotic UPR (CHOP) activation. CHO-CHOP luciferase reporter, luminescence; percent of tunicamycin response over DMSO baseline. activation, % at 10 µM. 330,000 compounds, 0.34% hits;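 active = at 10 µM dose, activation of 40% or more, normalized to positive control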;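 also: 100% = tunicamycin at 10 µg/mL and 0% = DMSO alone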
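System: CHO CHOP reporter cells. Amount: 500 cells per well. Buffer or medium: F12 medium, 10% FBS. Compound dosing: one dose, 10 µM in 0.5% DMSO. Incubation: 6 h compound exposure at 37 °C after overnight seeding. Technique: Steady-Glo luciferase luminescence. Benchmarks: tunicamycin and DMSO controls.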
CHOP inhibitor – blocks CHOP induction under ER stress; CHO-K1 CHOP-promoter luciferase, tunicamycin-induced, 15-18 h; inhibition, % at 10 µM; 220,000 compounds, 3.8% hits; AID 2732;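 active = compounds that reduced the stress-induced luciferase reporter signal by more than about 70% of percent inhibition, limit read from the data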;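 also: 0% = tunicamycin plus vehicle and 100% = wells without tunicamycin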
UCH37 inh – human UCH37 deubiquitinating enzyme inhibition; Q9Y5K5; purified proteasome/UCH37, Ub-AMC cleavage fluorescence; inhibition, % (test concentration not listed); 330,000 compounds, 0.33% hits; AID 588478;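 active = mean inhibition over replicate wells above about 20%, limit read from the data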;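 also: 0% = compound-free wells with enzyme and 100% = wells lacking proteasome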
Target sequence (Q9Y5K5 whole entry, looked up): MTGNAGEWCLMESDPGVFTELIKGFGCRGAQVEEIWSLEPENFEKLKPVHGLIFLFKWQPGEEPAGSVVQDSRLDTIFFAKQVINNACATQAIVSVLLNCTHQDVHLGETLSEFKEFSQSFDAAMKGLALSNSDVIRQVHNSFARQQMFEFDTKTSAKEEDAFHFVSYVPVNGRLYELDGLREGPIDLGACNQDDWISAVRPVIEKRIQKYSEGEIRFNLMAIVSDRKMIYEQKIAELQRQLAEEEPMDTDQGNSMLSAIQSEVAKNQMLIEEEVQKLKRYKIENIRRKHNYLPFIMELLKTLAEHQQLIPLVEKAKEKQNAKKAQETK
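Material: Human UCH37 enzyme supplied as purified proteasome complex | Schedule: 30 min compound-proteasome preincubation then 25 min substrate reaction, room temperature | Detection: AMC fluorescence from Ub-AMC cleavage, excitation 355 nm, emission 460 nm | Benchmarks: Wells without proteasome as full block, compound-free enzyme plus substrate as uninhibited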
Fh CTSL1 inh – counter-screen for PFM18AAP inhibitors: inhibitors of F. hepatica cathepsin L1; recombinant F. hepatica cathepsin L1, Z-Leu-Arg-MCA fluorescence; inhibition, % at 5.96 µM; 300,000 compounds, 0.49% hits;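 active = inhibition above the mean of all tested compounds plus 3 SD, set per screening campaign, cut at about 17% in these data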;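 also: 0% = plate median of test compound wells and 100% = 1 µM Z-Phe-Ala-diazomethylketone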
CHOP confirm – confirmation of CHOP induction inhibitors. inhibition, % at 10 µM. shares compounds with CHOP inhibitor. CHO-CHOP promoter luciferase reporter, tunicamycin-induced, luminescence. 2,100 compounds, 45% hits;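 active = mean of three repeat readings of reporter signal inhibition above a set limit, cut at about 70% in these data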;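 also: 0% = tunicamycin plus vehicle and 100% = wells lacking tunicamycin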
* = called active by the depositor; . = no result shown. The entries come from a sample that favours hits as a whole.

SMILES	UPR XBP1 act	CHOP UPR activ	CHOP inhibitor	UCH37 inh	Fh CTSL1 inh	CHOP confirm
CCc1ccc(OCC(=O)N/N=C(\C)c2ccccc2OC(F)F)cc1	0	6	54	.	-4	.
O=C(N/N=C/c1ccco1)c1cc(-c2ccc3ccccc3c2)n[nH]1	-4	0	110*	.	2	4
CC(C)Oc1ccc(CCC(=O)NN=Cc2ccc3c(c2)OCO3)cc1	.	.	.	3	.	.
Cc1cc(C(=O)NN=Cc2cc(C(C)(C)C)ccc2O)n[nH]1	.	.	.	-14	.	.
COc1ccc(/C=N/n2c(N)nc(-c3ccccc3)c2-c2ccccc2)cc1	0	2	104*	.	0	52
CCc1cccc2c(C(=O)COC(=O)c3ccccc3)c[nH]c12	2	2	0	4	0	.
CN=C(Nc1cc(Cl)ccc1Cl)SC1CC(=O)N(c2ccc(C(=O)OC)cc2)C1=O (stereo unspecified)	-4	-1	105*	5	5	5
CSc1nc(Oc2ccccc2)c2sccc2n1	-1	-4	51	-3	-2	.
COc1cc([N+](=O)[O-])cc(C=NNC(=O)CSc2ccccn2)c1O	.	.	.	14	.	.
CCOc1ccc(S(=O)(=O)N(CC(=O)NN=Cc2cccs2)c2ccc(C)cc2)cc1	.	.	.	3	.	.
Cc1onc(-c2ccccc2)c1C(=O)NN=Cc1ccccc1OC(C)C	.	.	.	5	.	.
CC(=O)ON=C(c1nonc1N)N1CCN(c2ccc([N+](=O)[O-])cc2Cl)CC1	.	.	.	6	.	.
C/C(N)=C(/C#N)C(=O)COC(=O)C1CCC(C(C)(C)C)CC1 (stereo unspecified)	0	4	97*	1	4	87*
Cc1cc(NN=Cc2cccc([N+](=O)[O-])c2)nc(-n2nc(C)cc2C)n1	.	.	.	7	.	.
CC(=NNc1ccc([N+](=O)[O-])cc1)c1ccc(O)cc1	.	.	.	3	.	.
N=C1/C(=C\c2ccc(-c3ccc(C(=O)O)cc3)o2)C(=O)N=C2SC=C(c3ccccc3)N12	.	.	100*	9	.	38
CC/C(=C(\c1ccccc1)c1ccc(OCCN(C)C)cc1)c1ccccc1	-1	3	-2	0	1	.
Cc1cccc(C(=O)Oc2ccc(C=NNC(=O)c3cc(O)cc(O)c3)cc2)c1	.	.	.	4	.	.
COc1cc(C=NNc2cccc(C)c2)cc(Br)c1O	.	.	.	-7	.	.
Cc1ccc(NC(=O)ON=C2CCCCC2c2ccc([N+](=O)[O-])cc2[N+](=O)[O-])cc1 (stereo unspecified)	.	.	.	3	.	.
CCc1ccc(NSc2ccccc2[N+](=O)[O-])cc1	2	0	102*	7	-1	18
O=C(N=Nc1c(O)n(Cc2ccccc2)c2ccccc12)c1ccncc1	1	3	9	10	6	.
CC(Oc1ccccc1)C(=O)N=Nc1c(O)[nH]c2ccc(Br)cc12 (stereo unspecified)	-3	0	101*	-1	10	-4
Cc1ccc(Cl)cc1NC(=O)CCC(=O)Nc1cc(Cl)ccc1C	3	-1	100*	-1	-2	-15
CC(=NNC(=O)Cc1ccccc1)c1ccc(Br)s1	.	.	.	0	.	.
SMILES	UPR XBP1 act	CHOP UPR activ	CHOP inhibitor	UCH37 inh	Fh CTSL1 inh	CHOP confirm
O=[N+]([O-])c1cccnc1N1CCC(c2cc(-c3cccc(C(F)(F)F)c3)n[nH]2)CC1	0	2	103*	3	-2	48
OC(CNCc1ccco1)Cn1c2ccc(Br)cc2c2cc(Br)ccc21 (stereo unspecified)	24	18	108*	2	2	46
CCCc1cc(C(=O)N(C2CCCCC2)C2CCCCC2)no1	-2	0	100*	1	0	89*
O=C(Nc1ccc2oc(=O)ccc2c1)c1ccc(-c2cccc(Cl)c2)o1	4	1	100*	-5	6	16
Cc1cccc(/C=N\NC(=O)c2ccc(Cl)cc2)c1O	2	7	98*	.	-4	17
COc1ccc(NC(=O)CC2C(=O)N(c3ccc(F)cc3)C(=S)N2NC(=O)c2ccc(Cl)cc2)cc1 (stereo unspecified)	-1	2	106*	4	-3	43
COc1ccc(NC(=O)c2oc3ccccc3c2NC(=O)C(C)(C)C)cc1	7	0	103*	-2	0	14
CC(=O)c1cc2c(cc1NC(=O)CCCC(=O)O)OCO2	2	-1	-2	-1	3	.
C(=N\Nc1ncnc2sc3c(c12)CCC3)/c1cccs1	6	-1	102*	.	7	73*
Cc1c(NC(=O)/C(C#N)=C/c2ccc(-c3ccc(Cl)cc3)o2)c(=O)n(-c2ccccc2)n1C	16	4	68	9	-2	.
CCn1c(=O)c(C(=O)Nc2ccccc2)c(O)c2ccccc21	-1	1	.	-79	0	.
Cc1ccc(CNC(=O)CSc2nc3ccccc3[nH]2)cc1	-2	1	.	3	-1	.
Cc1nc2ccc(Br)cn2c1C(=O)NN=Cc1ccc(C(C)C)cc1	.	.	.	1	.	.
C=CCOc1ccc(C=Nn2cncn2)cc1OC	.	.	.	1	.	.
NC(=O)NN=Cc1c(Sc2nnnn2-c2ccccc2)nc2ccccn2c1=O	.	.	.	-3	.	.
Cc1ccc(-c2nn(C)c(=O)c3ccccc23)cc1CNC(=O)Cn1nc(-c2ccccc2)c2ccccc2c1=O	.	.	97*	6	.	78*
O=C(/C=C/c1ccncc1)c1ccc(NC(=O)c2ccccc2F)cc1	.	.	106*	6	-1	-125
Cc1ccc(Cc2cnc(NC(=O)c3ccco3)s2)cc1	-5	-1	31	-2	3	.
Cc1cc(N=Nc2c(O)c3ccccc3[nH]c2=O)ccc1N=Nc1ccc(C(=O)N(C)C)cc1	0	6	105*	.	.	18
